In brackets after ≈: the same amount, converted by molar mass. Positions of bridges follow the written chain, without caps; N, C: chain ends. Non-standard residues stand in square brackets, D forms with d. Residues, ends and D or L forms follow the SMILES beside them. *: point of attachment. X1 = CC[C@H](C)CCCCC(=O)*; Dab = NCC[C@H](N)C(=O)O
Assays:
[1] = system: P. aeruginosa FADDI-PA038; experiment: MIC in CAMHB; type: cell-based, Pseudomonas aeruginosa; settings: polymyxin susceptible, 10^6 CFU/mL, 18 h, 37 °C, visible growth
[2] = system: P. aeruginosa FADDI-PA002; experiment: MIC in CAMHB; type: cell-based, Pseudomonas aeruginosa; settings: polymyxin susceptible, 10^6 CFU/mL, 18 h, 37 °C, visible growth
[3] = system: polymyxin-sensitive P. aeruginosa isolates; experiment: MIC in CAMHB, panel summary; type: cell-based, Pseudomonas aeruginosa; settings: range over the panel of Table 1, CAMHB
P. aeruginosa ATCC 27853 = experiment: MIC in CAMHB; type: cell-based, Pseudomonas aeruginosa; settings: polymyxin susceptible, 10^6 CFU/mL, 18 h, 37 °C, visible growth
mucin = settings: dialysis; ref Huang et al., 32; cited from earlier work
[4] = system: P. aeruginosa CF isolate FADDI-PA066; experiment: Cell viability, planktonic growth in artificial sputum media; type: cell-based, Pseudomonas aeruginosa; settings: up to 128 mg/L
[5] = system: P. aeruginosa FADDI-PA021; experiment: Impact of sputum biomolecules on lipopeptide activity in CAMHB; type: cell-based, Pseudomonas aeruginosa; settings: lipopeptide 2 mg/L, 3 h, colony counts; for impact of DNA on antibacterial activity: DNA 125 mg/L; for impact of F-actin/DNA on antibacterial activity: F-actin/DNA 125 mg/L
In short: (§1)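 Mid-log cultures (OD500 0.4–0.6; 37 °C, 180 rpm) were diluted to OD ~0.05 in CAMHB. Test compound at 2 mg/L was coincubated for 3 h in 24-well plates with one biomolecule at 125 mg/L: F-actin/DNA, DNA, mucin, phospholipids, surfactant or LPS. Samples were spiral-plated and incubated overnight at 37 °C, and colonies were counted automatically. Detection limit 10 CFU/mL.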

[6] = system: P. aeruginosa FADDI-PA025; experiment: MIC in CAMHB; type: cell-based, Pseudomonas aeruginosa; settings: polymyxin susceptible, 10^6 CFU/mL, 18 h, 37 °C, visible growth
[7] = system: P. aeruginosa FADDI-PA066; experiment: Transmission electron microscopy of cells growing in biofilm; type: cell-based, Pseudomonas aeruginosa; settings: 1× MIC (colistin 128 mg/L; octapeptin A3 16 mg/L), 1 h, 37 °C
[8] = system: P. aeruginosa FADDI-PA001; experiment: MIC in CAMHB; type: cell-based, Pseudomonas aeruginosa; settings: polymyxin susceptible, 10^6 CFU/mL, 18 h, 37 °C, visible growth
[9] = system: P. aeruginosa FADDI-PA091; experiment: MIC in CAMHB; type: cell-based, Pseudomonas aeruginosa; settings: polymyxin susceptible, 10^6 CFU/mL, 18 h, 37 °C, visible growth
[10] = system: P. aeruginosa FADDI-PA066; experiment: MIC in CAMHB; type: cell-based, Pseudomonas aeruginosa; settings: polymyxin resistant CF isolate, 10^6 CFU/mL, 18 h, 37 °C, visible growth
[11] = system: P. aeruginosa FADDI-PA066; experiment: Impact of sputum biomolecules on lipopeptide activity in CAMHB; type: cell-based, Pseudomonas aeruginosa; settings: lipopeptide 2 mg/L, 3 h, colony counts; for impact of F-actin/DNA on antibacterial activity: F-actin/DNA 125 mg/L; for impact of mucin on antibacterial activity: mucin 125 mg/L (50% (w/v)); for impact of phospholipids on antibacterial activity: phospholipids 125 mg/L
In short: as §1

[12] = system: P. aeruginosa FADDI-PA020; experiment: as above; type: cell-based, Pseudomonas aeruginosa; settings: lipopeptide 2 mg/L, 3 h, colony counts; for impact of DNA on antibacterial activity: DNA 125 mg/L; for impact of F-actin/DNA on antibacterial activity: F-actin/DNA 125 mg/L
In short: as §1

[13] = system: P. aeruginosa FADDI-PA092; experiment: MIC in CAMHB; type: cell-based, Pseudomonas aeruginosa; settings: polymyxin resistant, 10^6 CFU/mL, 18 h, 37 °C, visible growth
[14] = system: P. aeruginosa FADDI-PA022; experiment: MIC in CAMHB; type: cell-based, Pseudomonas aeruginosa; settings: polymyxin susceptible, 10^6 CFU/mL, 18 h, 37 °C, visible growth
[15] = system: P. aeruginosa FADDI-PA069; experiment: MIC in CAMHB; type: cell-based, Pseudomonas aeruginosa; settings: polymyxin resistant, 10^6 CFU/mL, 18 h, 37 °C, visible growth
[16] = system: P. aeruginosa FADDI-PA060; experiment: MIC in CAMHB; type: cell-based, Pseudomonas aeruginosa; settings: polymyxin resistant, 10^6 CFU/mL, 18 h, 37 °C, visible growth
[17] = system: P. aeruginosa FADDI-PA062; experiment: MIC in CAMHB; type: cell-based, Pseudomonas aeruginosa; settings: polymyxin resistant, 10^6 CFU/mL, 18 h, 37 °C, visible growth
[18] = system: P. aeruginosa FADDI-PA093; experiment: MIC in CAMHB; type: cell-based, Pseudomonas aeruginosa; settings: polymyxin resistant, 10^6 CFU/mL, 18 h, 37 °C, visible growth
[19] = system: P. aeruginosa FADDI-PA065; experiment: MIC in CAMHB; type: cell-based, Pseudomonas aeruginosa; settings: polymyxin resistant, 10^6 CFU/mL, 18 h, 37 °C, visible growth
[20] = system: P. aeruginosa FADDI-PA070; experiment: MIC in CAMHB; type: cell-based, Pseudomonas aeruginosa; settings: polymyxin resistant, 10^6 CFU/mL, 18 h, 37 °C, visible growth
[21] = system: P. aeruginosa FADDI-PA068; experiment: MIC in CAMHB; type: cell-based, Pseudomonas aeruginosa; settings: polymyxin resistant, 10^6 CFU/mL, 18 h, 37 °C, visible growth

SMILES	minimum inhibitory concentration [1] [µg/mL]	minimum inhibitory concentration [2] [µg/mL]	MICs against the polymyxin-sensitive isolates [3] [mg/L]	minimum inhibitory concentration (P. aeruginosa ATCC 27853) [µg/mL]	binding to mucin (mucin)	activity (reduction of cell viability), in words [4]	impact of DNA on antibacterial activity [5]	impact of F-actin/DNA on antibacterial activity [5]	minimum inhibitory concentration [6] [µg/mL]	minimum inhibitory concentration [8] [µg/mL]	minimum inhibitory concentration [9] [µg/mL]	minimum inhibitory concentration [10] [µg/mL]	impact of F-actin/DNA on antibacterial activity [11]	impact of mucin on antibacterial activity [11]	impact of phospholipids on antibacterial activity [11]	impact of DNA on antibacterial activity [12]	impact of F-actin/DNA on antibacterial activity [12]	minimum inhibitory concentration [14] [µg/mL]	further results
CC[C@H](C)CCCCC(=O)N[C@@H](CCN)C(=O)N[C@H](C(=O)N[C@@H](CCN)C(=O)N[C@H]1CCNC(=O)[C@H]([C@@H](C)O)NC(=O)[C@H](CCN)NC(=O)[C@H](CCN)NC(=O)[C@H](CC(C)C)NC(=O)[C@@H](CC(C)C)NC(=O)[C@H](CCN)NC1=O)[C@@H](C)O [colistin] (X1-[Dab]T[Dab][Dab][Dab][dL]L[Dab][Dab]T; lactam 4-C (inferred); N-terminus assumed)	1 (≈ 0.855 µM)	0.25 (≈ 0.214 µM)	0.25 to 4	1 (≈ 0.855 µM)	avidly bind	inactive even at 128 mg/L	marginally impacted	inhibited	2 (≈ 1.71 µM)	0.5 (≈ 0.428 µM)	0.5 (≈ 0.428 µM)	>128	no impact	not noticeable	not discernible	marginally impacted	only marginally affected	1 (≈ 0.855 µM)	effect on bacterial outer membrane (TEM) [7]: blebbing effect with vesicular protrusions from the outer membrane; minimum inhibitory concentration [13]: 16 µg/mL (≈ 13.7 µM)
CC[C@H](C)CCCCC(=O)N[C@@H](CCN)C(=O)N[C@H](C(=O)N[C@@H](CCN)C(=O)N[C@H]1CCNC(=O)[C@H]([C@@H](C)O)NC(=O)[C@H](CCN)NC(=O)[C@H](CCN)NC(=O)[C@H](CC(C)C)NC(=O)[C@@H](Cc2ccccc2)NC(=O)[C@H](CCN)NC1=O)[C@@H](C)O [polymyxin B] (X1-[Dab]T[Dab][Dab][Dab][dF]L[Dab][Dab]T; lactam 4-C (inferred); N-terminus assumed)	1 (≈ 0.831 µM)	0.5 (≈ 0.415 µM)	0.25 to 4	0.5 (≈ 0.415 µM)	avidly bind	inactive even at 128 mg/L	marginally impacted	inhibited	2 (≈ 1.66 µM)	0.5 (≈ 0.415 µM)	1 (≈ 0.831 µM)	32 (≈ 26.6 µM)	marginally inhibited	not noticeable	not discernible	marginally impacted	only marginally affected	1 (≈ 0.831 µM)	minimum inhibitory concentration [15]: >32 µg/mL; minimum inhibitory concentration [16]: >128 µg/mL; minimum inhibitory concentration [17]: >32 µg/mL; minimum inhibitory concentration [18]: 32 µg/mL (≈ 26.6 µM); minimum inhibitory concentration [19]: >32 µg/mL; minimum inhibitory concentration [20]: >32 µg/mL; minimum inhibitory concentration [21]: >32 µg/mL
